Experimental data published in ChEMBL document CHEMBL4376838, “Discovery of Novel Celastrol Derivatives as Hsp90-Cdc37 Interaction Disruptors with Antitumor Activity” (J Med Chem, 2019).
Activity calls are given as the source filed them. No cut-off for these calls is given here.

Tests used:
A549 [1] = assay: Antiproliferative activity against human A549 cells assessed as inhibition of cell growth at 1.5 uM incubated for 48 hrs by MTT assay relative to control; assay type: functional; conditions: A549, 48 h; for inhibition of growth at 1.5 µM: read-out: GI
HOS = assay: Antiproliferative activity against human HOS cells assessed as inhibition of cell growth incubated for 48 hrs by MTT assay; assay type: functional, cell-based
In short: (§1)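 MTT read-out. Cells seeded at 5.0 × 10⁴ cells/ml and cultured 24 h, then exposed to the drug over a range of concentrations for 48 h, with matching DMSO as control. MTT (5 mg/ml) added for 4 h, supernatant removed, formazan dissolved in DMSO, OD read at 570 nm. Run in triplicate, mean ± SD (n = 3).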

MCF7 = assay: Antiproliferative activity against human MCF7 cells assessed as inhibition of cell growth incubated for 48 hrs by MTT assay; assay type: functional, cell-based; conditions: MCF7, 48 h; in short: as §1
A549 [2] = assay: Antiproliferative activity against human A549 cells assessed as inhibition of cell growth incubated for 48 hrs by MTT assay; assay type: functional, cell-based; conditions: A549, 48 h; in short: as §1
HepG2 = assay: Antiproliferative activity against human HepG2 cells assessed as inhibition of cell growth incubated for 48 hrs by MTT assay; assay type: functional, cell-based; conditions: HepG2, 48 h; in short: as §1
[3] = target: T1, Hsp90 co-chaperone Cdc37 (Homo sapiens) (UniProt Q16543); assay: Binding affinity to Cdc37 in human A549 cells assessed as inhibition of HSP90-Cdc37 interaction by measuring decrease in CDK4 protein level at 5 uM incubated for 12 hrs by Western blot analysis; assay type: cell-based
T1 sequence (whole entry): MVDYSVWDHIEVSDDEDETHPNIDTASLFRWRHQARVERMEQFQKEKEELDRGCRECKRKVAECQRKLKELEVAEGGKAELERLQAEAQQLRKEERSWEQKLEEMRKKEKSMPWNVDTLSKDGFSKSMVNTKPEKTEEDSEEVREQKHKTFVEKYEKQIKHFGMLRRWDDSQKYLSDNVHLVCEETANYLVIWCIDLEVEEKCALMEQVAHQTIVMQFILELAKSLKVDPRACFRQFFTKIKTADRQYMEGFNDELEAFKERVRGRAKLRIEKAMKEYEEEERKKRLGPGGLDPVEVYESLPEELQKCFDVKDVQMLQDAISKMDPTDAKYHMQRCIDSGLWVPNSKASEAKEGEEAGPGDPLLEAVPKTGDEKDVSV
In short: (§2)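 A549 cells seeded 5×10^5 per 6 cm dish, grown 12 h, then exposed to compound or DMSO for 12 h. Lysates adjusted to 3 mg/ml protein (BCA), run on 10% SDS-PAGE, immunoblotted for p-Akt and Cdk4. Band levels quantified against Hsp90 loading control. Three separate experiments, mean ± SD.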

A549 [4] = assay: Induction of apoptosis in human A549 cells assessed as necrotic cells at 1.2 uM incubated for 48 hrs by Annexin V-FITC and PI staining based flow cytometric analysis (reference value: 1.0%); assay type: functional
In short: (§3)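 A549 cells (4×10^5 per 6 cm dish) cultured 24 h, then treated 48 h with compound or DMSO. Cells gently harvested, washed twice in cold PBS, resuspended in binding buffer with Annexin V and PI, stained 15 min at room temperature in the dark, analysed by flow cytometry. Mean ± SD, n = 3.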

A549 [5] = assay: Induction of apoptosis in human A549 cells assessed as early apoptotic cells at 1.2 uM incubated for 48 hrs by Annexin V-FITC and PI staining based flow cytometric analysis (reference value: 0.5%); assay type: functional; in short: as §3
[6] = target: T1, Hsp90 co-chaperone Cdc37 (Homo sapiens); assay: Binding affinity to Cdc37 in human A549 cells assessed as inhibition of HSP90-Cdc37 interaction by measuring decrease in Akt phosphorylation level at 5 uM incubated for 12 hrs by Western blot analysis; assay type: cell-based; in short: as §2
A549 [7] = assay: Induction of apoptosis in human A549 cells assessed as late apoptotic cells at 1.2 uM incubated for 48 hrs by Annexin V-FITC and PI staining based flow cytometric analysis (reference value: 3.0%); assay type: functional; in short: as §3
A549 [8] = assay: Induction of apoptosis in human A549 cells assessed as viable cells at 1.2 uM incubated for 48 hrs by Annexin V-FITC and PI staining based flow cytometric analysis (reference value: 95.5%); assay type: functional; conditions: A549, 48 h, read-out: Activity; in short: as §3
[9] = target: Heat shock protein HSP 90-alpha (Homo sapiens) (UniProt P07900); assay: Inhibition of ATP binding to human HSP90 alpha at 5 to 10 uM preincubated for 30 mins followed by gamma phosphate-linked ATP sepharose addition and measured after 30 mins by ATP-binding sepharose assay based western blot analysis
In short: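 Purified human Hsp90α incubated on ice 30 min with compound or DMSO in 10 mM Tris-HCl pH 7.5, 50 mM KCl, 5 mM MgCl2, 2 mM DTT, 20 mM Na2MoO4, 0.01% NP-40. γ-phosphate-linked ATP-Sepharose then added, 30 min at 37 °C with frequent mixing. Resin washed and pelleted, bound Hsp90α detected by SDS-PAGE/Western blot.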

A549 [10] = assay: Antiproliferative activity against human A549 cells assessed as inhibition of cell growth at 0.5 uM incubated for 48 hrs by MTT assay relative to control; assay type: functional; conditions: A549, 48 h, read-out: GI

Structure (SMILES)	inhibition of growth at 1.5 µM (A549 [1])	IC50 (HOS)	IC50 (MCF7)	IC50 (A549 [2])	IC50 (HepG2)	inhibition [3]	inhibition at 1.5 µM (A549 [1])	Activity (A549 [4])	Activity (A549 [5])	inhibition [6]	Activity (A549 [7])	viability at 1.2 µM (A549 [8])	inhibition [9]	inhibition of growth at 0.5 µM (A549 [10])
CC1=C(O)C(=O)C=C2C1=CC=C1[C@@]2(C)CC[C@@]2(C)[C@@H]3C[C@](C)(C(=O)OCCOC(=O)/C=C(\C#N)c4ccccc4)CC[C@]3(C)CC[C@]12C	59.6%	0.54 µM	0.7 µM	1.02 µM	0.65 µM	–	–	–	–	–	–	–	–	–
COc1ccc(/C(C#N)=C/C(=O)OCCOC(=O)[C@]2(C)CC[C@]3(C)CC[C@]4(C)C5=CC=C6C(=CC(=O)C(O)=C6C)[C@]5(C)CC[C@@]4(C)[C@@H]3C2)cc1	48.1%	1.14 µM	0.97 µM	1.79 µM	0.97 µM	–	–	–	–	–	–	–	–	–
CC1=C(O)C(=O)C=C2C1=CC=C1[C@@]2(C)CC[C@@]2(C)[C@@H]3C[C@](C)(C(=O)O)CC[C@]3(C)CC[C@]12C [CELASTROL]	–	1.46 µM	2.04 µM	1.48 µM	3.18 µM	Active	48%	3.9%	7.5%	Active	15.6%	73%	inactive	–
COC(=O)CSC1C=C2C(C)(CC[C@@]3(C)[C@@H]4C[C@](C)(C(=O)OCCCOC(=O)/C=C(\C#N)c5ccc(F)cc5)CC[C@]4(C)CC[C@]23C)c2cc(OC(C)=O)c(OC(C)=O)c(C)c21 (single isomer, unassigned)	–	–	–	–	–	–	–	–	–	–	–	–	–	20.5%
CC1=C(O)C(=O)C=C2C1=CC=C1[C@@]2(C)CC[C@@]2(C)[C@@H]3C[C@](C)(C(=O)OCCCOC(=O)/C=C(\C#N)c4ccccc4)CC[C@]3(C)CC[C@]12C	53.7%	0.45 µM	0.98 µM	1.41 µM	0.76 µM	–	–	–	–	–	–	–	–	–
COc1ccc(/C(C#N)=C/C(=O)OCCCOC(=O)[C@]2(C)CC[C@]3(C)CC[C@]4(C)C5=CC=C6C(=CC(=O)C(O)=C6C)[C@]5(C)CC[C@@]4(C)[C@@H]3C2)cc1	53.4%	1.75 µM	1.1 µM	1.09 µM	1.27 µM	–	–	–	–	–	–	–	–	–
CC1=C(O)C(=O)C=C2C1=CC=C1[C@@]2(C)CC[C@@]2(C)[C@@H]3C[C@](C)(C(=O)OCCOC(=O)/C=C(\C#N)c4ccc(F)cc4)CC[C@]3(C)CC[C@]12C	65.9%	2.18 µM	2.35 µM	1.02 µM	3.89 µM	–	–	–	–	–	–	–	–	–
